# Screens: PubChem BioAssay, several laboratories
# Pf gamet viab: P. falciparum stage V gametocyte viability inhibition. P. falciparum stage V gametocytes, ATP luminescence, 24 h. inhibition, % at 10.9 µM. hit rate 0.065% among 150,000. AID 743093;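 active = inhibition above the mean plus 3 SD of compounds within the control limits, set per campaign, cut at about 38% in these data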;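 note: 0% = DMSO wells and 100% = medium only without gametocytes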
# RBBP9 inhibitor: blocks human serine hydrolase RBBP9; inhibition, % at 7.94 µM; hit rate 0.2% among 220,000; O75884; recombinant RBBP9, FP-Rh probe fluorescence polarization;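 active = inhibition above the campaign mean of all tested compounds plus 3 SD, cut at about 14% in these data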;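 note: plate controls were DMSO wells with RBBP9 for no effect and wells lacking RBBP9 protein for full effect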
#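 Controls: DMSO-treated enzyme wells and wells lacking RBBP9 | Material: RBBP9 protein | Technique: Fluorescence polarization | Replication: Single well per compound, no replicates | Buffer or medium: Tris-NaCl-Pluronic buffer, pH 8.0 | Timing: 30 min compound preincubation, 45 min probe labeling, 25 °C | Read-out basis: Percent inhibition from mP, scaled between DMSO and no-protein wells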
# m-calpain inh: blocks pig calpain II enzyme activity. inhibition, % at 16 µM. AID 1236. purified calpain II, fluorogenic peptide substrate, 30 min. hit rate 0.37% among 220,000;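 active = inhibition above about 50%, limit read from the data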
# L929 necroptosis: L929 zVAD cell death inhibition. viability rescue, % at 10 µM. hit rate 0.38% among 220,000. L929 zVAD necroptosis rescue, ATP luminescence, 24 h; with zVAD 60 µM;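 active = activation, scaled between plate controls, above about 75%, limit read from the data; inactive = activation under that limit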;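 note: 0% = zVAD with DMSO and 100% = DMSO alone without zVAD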
# Wee1 degr inh: human Wee1 degradation inhibition, primary screen; P30291; HeLa Luc-Wee1K328M stability, luciferase luminescence; 100% = proteasome inhibitor MG132 effect; reporter increase, % at 5 µM; hit rate 1.2% among 220,000; AID 1321;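 active = activation above the mean of all tested compounds plus 3 SD, set per screening run, cut at about 8.8% in these data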;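 note: cells exposed to compound for 20 h before luminescence read; 0% = DMSO alone and 100% = MG132 at 30 µM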
# Target sequence (P30291 whole entry K328M): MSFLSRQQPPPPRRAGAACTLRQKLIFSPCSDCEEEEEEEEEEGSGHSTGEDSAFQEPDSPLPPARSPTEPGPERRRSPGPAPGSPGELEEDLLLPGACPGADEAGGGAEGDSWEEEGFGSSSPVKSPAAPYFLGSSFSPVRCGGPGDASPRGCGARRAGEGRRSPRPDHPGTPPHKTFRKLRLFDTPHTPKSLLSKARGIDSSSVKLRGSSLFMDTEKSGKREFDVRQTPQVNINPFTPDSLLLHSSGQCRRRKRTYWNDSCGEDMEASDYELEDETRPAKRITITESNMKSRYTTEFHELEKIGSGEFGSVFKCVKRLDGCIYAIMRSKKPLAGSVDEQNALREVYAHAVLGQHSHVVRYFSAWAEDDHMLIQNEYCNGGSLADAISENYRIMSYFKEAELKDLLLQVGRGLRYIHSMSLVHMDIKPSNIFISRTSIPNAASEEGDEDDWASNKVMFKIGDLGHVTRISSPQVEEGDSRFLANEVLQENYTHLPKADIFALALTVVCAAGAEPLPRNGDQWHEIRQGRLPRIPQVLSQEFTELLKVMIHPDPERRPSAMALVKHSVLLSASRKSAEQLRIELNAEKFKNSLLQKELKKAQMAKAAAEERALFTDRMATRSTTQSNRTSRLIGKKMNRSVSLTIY
# TNF necrop inh: TNF-alpha cell death inhibition in Jurkat FADD-/- cells | Jurkat FADD-/- TNF necroptosis rescue, ATP luminescence, 24 h; 0 = TNF only, 100 = no-TNF cells | activation (protection from cell death), % at 10 µM | hit rate 0.068% among 220,000 | AID 463075;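 active = activation, meaning protection from cell death, of at least 50% relative to plate controls; inactive = activation below 50%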;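 note: necroptosis triggered by 40 ng/mL TNF-alpha added together with compound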
# Starred values were filed as active, the others as inactive; · = not tested or not shown. Hits are enriched below; roughly 2.1% of the tested compounds scored in any of these assays.
SMILES,Pf gamet viab,RBBP9 inhibitor,m-calpain inh,L929 necroptosis,Wee1 degr inh,TNF necrop inh
O=C(Nc1ccc(F)c(Cl)c1)Nc1ccc(Cl)cn1,9,-8,-11,17,0,1
COc1cc(-c2noc(CCCC(=O)Nc3ccc(C(N)=O)cc3)n2)cc(OC)c1OC,14,-11,-7,0,10*,-2
C=CCNC(=S)N/N=C/c1cccc([N+](=O)[O-])c1,-1,5,64*,0,-3,2
O=C(N/N=C/c1cccc([N+](=O)[O-])c1)c1cccc(Br)c1,-8,-1,13,0,9.4*,1
CCCCN1C(=O)/C(=C(/C#N)C(=O)N2CCCC2)c2ccccc21,-13,4,6,1,1,-3
Cc1cc(C(c2cc(C)c(N)c(C)c2)c2ccco2)cc(C)c1N,13,·,·,·,·,·
O=C(NCc1c[nH]c2ccccc12)c1ccccc1,-20,·,·,·,·,·
COc1ccccc1NC(=O)c1ccc2c(c1)CCN2S(C)(=O)=O,16,·,·,·,·,·
CCOC(=O)C1(CCCc2ccccc2)CCN(C(=O)CCC2=NNC(=O)CC2)CC1,-8,-13,15,0,11*,-2
Cc1ccc(O)c(CP(=O)(c2ccccc2)c2ccccc2)c1,1,1,22,0,9.4*,1
CCN(CC)CCCNC(=O)CC1Sc2ccccc2NC1=O (stereo not drawn),·,-1,-4,0,2,-1
O=C(CNC1CCCCC1)Nc1ccc(Cl)cc1,-28,·,·,·,·,·
O=C(CCSCc1ccc(Cl)cc1)NC1CCCC1,1,-10,24,0,2,3
COc1cccc(C(=O)N/N=C/c2ccc(Oc3ccc([N+](=O)[O-])cn3)c(OC)c2)c1,·,0,-11,5,-1,1
Cc1ccsc1C1Nc2ccccc2C(=O)N1O (stereo not drawn),-28,-1,-6,1,9.0*,0
c1ccc(C2Nc3cccc4cccc(c34)N2)cc1,6,·,·,·,·,·
Cc1cc(NC(=O)C2COc3ccccc3O2)no1 (stereo not drawn),·,-5,-10,48,3,90*
Cc1cc(C)cc(NC(=O)C(=O)NCCc2c[nH]c3ccccc23)c1,·,-2,65*,1,2,2
CCOc1ccc2nc(NC(=O)CCn3cccc3)sc2c1,·,-10,-58,85*,6,6
COc1ccc(C(=O)NC(NC(=S)Nc2ccc(S(N)(=O)=O)cc2)C(Cl)(Cl)Cl)cc1 (stereo not drawn),-20,-46,-37,0,-1,1
C=CCNC(=O)COc1ccc(N(C)S(=O)(=O)c2ccc(NC(C)=O)cc2)cc1,1,-7,-22,3,0,1
COc1ccc2oc(=O)c(/C(C)=N/NC(=O)c3ccncc3)cc2c1,-20,-9,-88,1,8,-1
Cc1cc(C)c(S(=O)(=O)Nc2ccccn2)c(C)c1,-29,·,·,·,·,·
O=C(NN1C(=O)c2ccccc2NC1c1ccco1)c1ccc([N+](=O)[O-])cc1 (stereo not drawn),·,-4,62*,0,-2,-2
Cc1ccc2c(c1)sc1nc(=O)n(-c3ccccc3)c(=O)n12,15,-7,14,0,9.0*,2
SMILES,Pf gamet viab,RBBP9 inhibitor,m-calpain inh,L929 necroptosis,Wee1 degr inh,TNF necrop inh
COc1cc(/C=C2/SC(=S)N(C)C2=O)ccc1OC(=O)c1ccco1,16,-10,-2,1,1,-3
O=[N+]([O-])c1cccc(/C=N\N=C2c3ccccc3-c3ccccc32)c1O,-5,2,61*,3,-4,-1
O=C(COC(=O)c1ccc([N+](=O)[O-])s1)NC(=O)NCc1ccccc1,·,-5,0,4,-3,0
COc1ccccc1CNC(=O)Cn1nnc(-c2ccncc2)n1,-35,-5,-24,86*,0,1
Cc1ccc(N/N=C2\CCS(=O)(=O)c3sccc32)cc1,10,0,54*,0,0,-1
O=C(Nc1nnc(C23CC4CC(CC(C4)C2)C3)s1)c1ccco1,·,0,9,0,9.4*,0
CSc1ccccc1NC(=O)c1cc(-c2cccs2)on1,·,-7,-170,0,9.4*,0
C=CCN=C1S/C(=C/c2ccc([N+](=O)[O-])cc2)C(=O)N1CC=C,-16,-4,11,1,8,1
COc1ccc(NC(=O)COC(=O)C2CC3C=CC2C3)cc1 (stereo not drawn),-2,5,-1,2,3,1
Fc1ccc(-c2nc(-c3cccs3)no2)cc1,1,-14,8,0,15*,-1
CC(C)C[C@H](NC(=O)c1nc[nH]c1C(=O)NCc1ccccc1)C(=O)OC(C)(C)C,0,-4,60*,-1,0,1
CCOC(=O)C1CN(S(=O)(=O)c2ccc(C)cc2)C1,13,-4,53*,1,-1,-3
O=C(COc1ccccc1)Nc1nccs1,-18,-2,-9,1,9.6*,0
O=C(N/N=C\c1cc(Br)ccc1O)c1ccc(S(=O)(=O)N2CCCCC2)cc1,-8,-4,-1,7,9.1*,-6
N#Cc1cc([N+](=O)[O-])ccc1Oc1cccc(/C=N/NC(=O)c2cccc(Cl)c2)c1,·,1,-191,0,3,-3
Cc1c(C(=O)NN2CCN(C)CC2)cccc1[N+](=O)[O-],·,-5,21,0,-4,-1
COCCSc1nnc(NC(=O)C(C)(C)C)s1,-12,-3,-17,0,8.8*,0
CCCCCCCCn1c2c(c(=N)c3ccccc31)CCC2,-4,-1,49,4,1,-16
CCc1ccc(C(=O)COC(=O)CNC(=O)COc2ccccc2)cc1,8,-1,10,2,-4,2
C#CCOCCOCCOCCNc1nc(N2CCN(C(=O)[C@H]([C@@H](C)CC)n3cc([C@@H](N)CC(C)C)nn3)CC2)nc(N2CCN(C(=O)[C@H](CCCCN)n3cc([C@@H](N)CO)nn3)CC2)n1,·,4,-11,0,9.2*,1
Cc1ccc(C23CC4CC(CC(C(=O)OCC(=O)NC5CCS(=O)(=O)C5)(C4)C2)C3)cc1 (stereo not drawn),·,-8,-4,0,3,-4
O=C(NN=C1C2CC3CC(C2)CC1C3)c1ccccc1O,-6,-9,-66,0,-4,3
COc1ccc(CC(=O)NNS(=O)(=O)c2ccc(F)cc2)cc1OC,·,-3,-10,0,8.9*,1
c1ccc(-c2ccc(SCc3cccnc3)nn2)nc1,13,0,-29,56,2,0
O=c1c2sc(-c3ccccc3)cc2nc2n1CCCCC2,2,1,8,3,9.9*,6
